Measurements: ChEMBL document CHEMBL1126899, “Nonpeptide angiotensin II antagonists derived from 1H-pyrazole-5-carboxylates and 4-aryl-1H-imidazole-5-carboxylates” (J Med Chem, 1993)
Active and inactive are the calls of the source. No cut-off for these calls is given here.

Experiments:
[1] = system: Rattus norvegicus; test: Peak percent inhibition of Angiotensin II pressor response in conscious, normotensive rats 1 at mg/kg iv; assay type: functional
Summary of the method: (§1)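 Male Sprague-Dawley rats (300–400 g), conscious, catheterized for iv dosing and for arterial pressure and heart rate. Compound given iv or po; PEG 400 vehicle in some oral cases. AII 0.1 μg/kg iv boluses at set intervals afterward. % inhibition of the MAP rise was calculated at each time point, and the peak was taken. Averaged from at least two rats unless noted.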

[2] = target: T1, Type-1 angiotensin II receptor (Oryctolagus cuniculus, UniProt P34976); test: Evaluation of Angiotensin II antagonistic activity by displacement of [125I]-Sar Ile-AII at the rabbit aorta Angiotensin II receptor, type 1; assay type: tissue-based
T1 sequence (P34976 whole entry): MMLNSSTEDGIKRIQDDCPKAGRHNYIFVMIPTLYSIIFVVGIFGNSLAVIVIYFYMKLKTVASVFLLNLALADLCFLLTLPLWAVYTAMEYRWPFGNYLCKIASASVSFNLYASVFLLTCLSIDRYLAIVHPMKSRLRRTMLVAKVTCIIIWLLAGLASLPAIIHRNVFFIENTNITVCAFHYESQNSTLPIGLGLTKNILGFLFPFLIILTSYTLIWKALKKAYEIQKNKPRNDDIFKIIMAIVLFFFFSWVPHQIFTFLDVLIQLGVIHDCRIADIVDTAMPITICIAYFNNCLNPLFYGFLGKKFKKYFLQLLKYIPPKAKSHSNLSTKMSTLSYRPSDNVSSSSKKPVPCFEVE
Summary of the method: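 Rabbit aorta membranes, run without BSA. Competition against [¹²⁵I]Sar¹Ile⁸-AII, in duplicate tubes. Some values are means of two or more separate assays. Standard error is estimated at <30% of the mean.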

[3] = system: Rattus norvegicus; test: Time to produce onset of action for inhibition of Angiotensin II pressor response in conscious, normotensive rats 1 at mg/kg iv; assay type: functional
Summary of the method: (§2)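 Conscious male Sprague-Dawley rats (300–400 g), instrumented for iv dosing and arterial pressure. A single iv or po bolus of compound (PEG 400 for some oral doses), then repeated AII challenges at 0.1 μg/kg iv. […] Averaged from at least two rats unless noted.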

[4] = system: Rattus norvegicus; test: Peak percent inhibition of Angiotensin II pressor response in conscious, normotensive rats at 1 mg/kg iv; assay type: functional; summary of the method: as §1
[5] = system: Rattus norvegicus; test: Time to produce onset of action for inhibition of Angiotensin II pressor response in conscious, normotensive rats at 1 mg/kg iv; Not active; assay type: functional, organism-based; parameters: dose 1 mg/kg; summary of the method: as §2
[6] = system: Rattus norvegicus; test: Peak percent inhibition of Angiotensin II pressor response in conscious, normotensive rats at 0.1 mg/kg iv (no. of animals treated); assay type: functional; summary of the method: as §1
[7] = system: Rattus norvegicus; test: Peak percent inhibition of Angiotensin II pressor response in conscious, normotensive rats at 0.3 mg/kg po (no. of animals treated); assay type: functional; summary of the method: as §1
[8] = system: Rattus norvegicus; test: Time to produce onset of action for inhibition of pressor response in conscious, normotensive rats at 0.1 mg/kg iv (no. of animals treated); assay type: functional; summary of the method: as §2
[9] = system: Rattus norvegicus; test: Time to produce onset of action for inhibition of pressor response in conscious, normotensive rats at 0.3 mg/kg iv (no. of animals treated); assay type: functional; summary of the method: as §2
[10] = system: Rattus norvegicus; test: Time to produce onset of action for inhibition of pressor response in conscious, normotensive rats at 1 mg/kg po (no. of animals treated); assay type: functional; summary of the method: as §2
[11] = system: Rattus norvegicus; test: Time to produce onset of action for inhibition of pressor response in conscious, normotensive rats at 0.3 mg/kg po (no. of animals treated); assay type: functional; summary of the method: as §2
[12] = system: Rattus norvegicus; test: Peak percent inhibition of Angiotensin II pressor response in conscious, normotensive rats at 0.3 mg/kg iv (no. of animals treated); assay type: functional; summary of the method: as §1
[13] = system: Rattus norvegicus; test: Peak percent inhibition of Angiotensin II pressor response in conscious, normotensive rats at 1 mg/kg po (no. of animals treated); assay type: functional; summary of the method: as §1
[14] = system: Rattus norvegicus; test: Time to produce onset of action for inhibition of pressor response in conscious, normotensive rats 0.3 mg/kg po (no. of animals treated); assay type: functional; summary of the method: as §2
[15] = system: Rattus norvegicus; test: Time to produce onset of action for inhibition of pressor response in conscious, normotensive rats at 1 mg/kg iv (no. of animals treated); assay type: functional; summary of the method: as §2
[16] = system: Rattus norvegicus; test: Time to produce onset of action for inhibition of pressor response in conscious, normotensive rats at 3 mg/kg po (no. of animals treated); assay type: functional; summary of the method: as §2
[17] = system: Rattus norvegicus; test: Peak percent inhibition of Angiotensin II pressor response in conscious, normotensive rats at 1 mg/kg iv (no. of animals treated); assay type: functional; summary of the method: as §1
[18] = system: Rattus norvegicus; test: Peak percent inhibition of Angiotensin II pressor response in conscious, normotensive rats at 3 mg/kg po (no. of animals treated); assay type: functional; summary of the method: as §1
[19] = system: Rattus norvegicus; test: Peak percent inhibition of Angiotensin II pressor response in conscious, normotensive rats at 0.3 mg/kg po; assay type: functional; summary of the method: as §1
[20] = system: Rattus norvegicus; test: Peak percent inhibition of Angiotensin II pressor response in conscious, normotensive rats at 0.1 mg/kg po; assay type: functional; summary of the method: as §1
[21] = system: Rattus norvegicus; test: Time to produce onset of action for inhibition of Angiotensin II pressor response in conscious, normotensive rats at 1 mg/kg po; assay type: functional; summary of the method: as §2
[22] = system: Rattus norvegicus; test: Peak percent inhibition of Angiotensin II pressor response in conscious, normotensive rats at 1 mg/kg po; assay type: functional; summary of the method: as §1
[23] = system: Rattus norvegicus; test: Time to produce onset of action for inhibition of Angiotensin II pressor response in conscious, normotensive rats at 0.3 mg/kg po; assay type: functional; summary of the method: as §2
[24] = system: Rattus norvegicus; test: Time to produce onset of action for inhibition of Angiotensin II pressor response in conscious, normotensive rats at 0.3 mg/kg iv; assay type: functional; summary of the method: as §2
[25] = system: Rattus norvegicus; test: Peak percent inhibition of Angiotensin II pressor response in conscious, normotensive rats at 0.1 mg/kg iv; assay type: functional; summary of the method: as §1
[26] = system: Rattus norvegicus; test: Peak percent inhibition of Angiotensin II pressor response in conscious, normotensive rats at 0.3 mg/kg iv; assay type: functional; summary of the method: as §1
[27] = system: Rattus norvegicus; test: Time to produce onset of action for inhibition of Angiotensin II pressor response in conscious, normotensive rats at 0.1 mg/kg iv; assay type: functional; summary of the method: as §2
[28] = system: Rattus norvegicus; test: Time to produce onset of action for inhibition of Angiotensin II pressor response in conscious, normotensive rats at 0.1 mg/kg po; assay type: functional; summary of the method: as §2
[29] = system: Rattus norvegicus; test: Time to produce onset of action for inhibition of pressor response in conscious, normotensive rats at 3 mg/kg iv (no. of animals treated); assay type: functional; summary of the method: as §2
[30] = system: Rattus norvegicus; test: Peak percent inhibition of Angiotensin II pressor response in conscious, normotensive rats at 3 mg/kg iv (no. of animals treated); assay type: functional; summary of the method: as §1
[31] = system: Rattus norvegicus; test: Time to produce onset of action for inhibition of Angiotensin II pressor response in conscious, normotensive rats at 0..3 mg/kg iv; assay type: functional; summary of the method: as §2

With CCCCc1nn(-c2ccccc2)c(C(=O)O)c1Cc1ccc(-c2ccccc2-c2nn[nH]n2)cc1 as the molecule, how does the Inhibition [1] read?
Its Inhibition is 96%.

What about the IC50 [2] of the same molecule?
Its IC50 is 2.9 nM.

And the Duration [3]?
Its Duration is >6 h.

CCCCc1nn(-c2c(Cl)cccc2Cl)c(C(=O)OCC)c1Cc1ccc(-c2ccccc2-c2nn[nH]n2)cc1 was tested. Which inhibition in vivo at 1 mg/kg [4] did it give?
Its inhibition in vivo at 1 mg/kg is 16%.

And the Duration [5]?
Its Duration is “inactive”.

Which inhibition in vivo at 0.1 mg/kg [6] does the source give for CCCCc1nc(Cl)c(C(=O)O)n1Cc1ccc(-c2ccccc2-c2nn[nH]n2)cc1 [CARBOXYLIC ACID METABOLITE] here?
The inhibition in vivo at 0.1 mg/kg was 63%.

And the inhibition in vivo at 0.3 mg/kg [7]?
Its inhibition in vivo at 0.3 mg/kg is 63%.

What about the Duration [8] of the same molecule?
The Duration was ~4 h.

What about the Duration [9] of the same molecule?
Its Duration is >29 h.

What about the Duration [10] of the same molecule?
The Duration was >7 h.

What about the Duration [11] of the same molecule?
The Duration was 2.8 h.

And the inhibition in vivo at 0.3 mg/kg [12]?
The inhibition in vivo at 0.3 mg/kg was 100%.

And the inhibition in vivo at 1 mg/kg [13]?
Its inhibition in vivo at 1 mg/kg is 72%.

What does the source list for CCCCc1nc(Cl)c(CO)n1Cc1ccc(-c2ccccc2-c2nnn[nH]2)cc1 [LOSARTAN]?
Duration [14]: >3.5 h; inhibition in vivo at 0.3 mg/kg [7]: 36%; Duration [9]: 5.5 h; Duration [15]: >6 h; Duration [16]: >4.5 h; inhibition in vivo at 1 mg/kg [17]: 78%; inhibition in vivo at 0.3 mg/kg [12]: 52%; inhibition in vivo at 3 mg/kg [18]: 94%

Which inhibition in vivo at 0.3 mg/kg [19] does the source give for CCCc1nn(CC(F)(F)F)c(C(=O)O)c1Cc1ccc(-c2ccccc2-c2nn[nH]n2)cc1 here?
The inhibition in vivo at 0.3 mg/kg was 66%.

And the inhibition in vivo at 0.1 mg/kg [20]?
Its inhibition in vivo at 0.1 mg/kg is 54%.

What about the IC50 [2] of the same molecule?
The IC50 was 1.6 nM.

And the Duration [21]?
Its Duration is >23 h.

And the inhibition in vivo at 1 mg/kg [22]?
The inhibition in vivo at 1 mg/kg was 75%.

And the Duration [23]?
The Duration was >3 h.

And the Duration [24]?
Its Duration is >24 h.

And the inhibition in vivo at 0.1 mg/kg [25]?
Its inhibition in vivo at 0.1 mg/kg is 62%.

What about the inhibition in vivo at 0.3 mg/kg [26] of the same molecule?
Its inhibition in vivo at 0.3 mg/kg is 93%.

And the Duration [27]?
Its Duration is ~5 h.

What about the Duration [28] of the same molecule?
The Duration was ~2 h.

Which results are given for CCCCc1nc(-c2ccccc2)c(C(=O)O)n1Cc1ccc(-c2ccccc2-c2nn[nH]n2)cc1?
IC50 [2]: 2.1 nM; Duration [29]: >24 h; inhibition in vivo at 3 mg/kg [30]: 100%

For CCCc1nn(Cc2ccccc2)c(C(=O)O)c1Cc1ccc(-c2ccccc2-c2nn[nH]n2)cc1, which inhibition in vivo at 0.3 mg/kg [19] is on record?
The inhibition in vivo at 0.3 mg/kg was 82%.

And the IC50 [2]?
The IC50 was 0.42 nM.

And the Duration [21]?
The Duration was >23 h.

What about the inhibition in vivo at 1 mg/kg [22] of the same molecule?
The inhibition in vivo at 1 mg/kg was 100%.

And the Duration [23]?
Its Duration is >4 h.

And the inhibition in vivo at 0.3 mg/kg [26]?
The inhibition in vivo at 0.3 mg/kg was 95%.

And the Duration [31]?
The Duration was >24 h.
